Decrease and inhibition data for one compound are collected here from ChEMBL document CHEMBL1132971, “New azolidinediones as inhibitors of protein tyrosine phosphatase 1B with antihyperglycemic properties” (J Med Chem, 2000).

Experiment [1] has as its system Mus musculus. Nature of the experiment: Evaluated in vivo for their ability to decrease plasma glucose levels in diabetic C57BL/KsJ ob/ob mouse at a dose 100 mg/kg/day, **p indicates <0.01. Format: functional. A digest of the protocol:
(§1)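 Mice dosed orally once daily for 4 days; plasma glucose and insulin measured and expressed as percent change versus a vehicle-treated group (mean ± SE, 4-6 mice/group). NS is generally less than -15% change. Significance is versus vehicle-treated mice.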

Experiment [2] concerns Mus musculus. Put plainly: Evaluated in vivo for their ability to decrease plasma glucose levels in diabetic C57BL/KsJ db/db mouse at a dose 100 mg/kg/day, *p indicates <0.05. Format: functional. An outline of the steps:
as §1

In experiment [3] the test system is Mus musculus. Put plainly: Evaluated for their ability to decrease plasma insulin levels in mouse at a dose 100 mg/kg/day, **p indicates <0.01. Format: functional. A digest of the protocol: as §1
Experiment [4] has as its system Mus musculus. Nature of the experiment: Evaluated in vivo for their ability to decrease plasma glucose levels in diabetic C57BL/KsJ ob/ob mouse at a dose 10 mg/kg/day, *p indicates <0.05. Format: functional. An outline of the steps: as §1
The target of experiment [5] is T1, Tyrosine-protein phosphatase non-receptor type 1 (Rattus norvegicus) (UniProt P20417).
T1 sequence (whole entry): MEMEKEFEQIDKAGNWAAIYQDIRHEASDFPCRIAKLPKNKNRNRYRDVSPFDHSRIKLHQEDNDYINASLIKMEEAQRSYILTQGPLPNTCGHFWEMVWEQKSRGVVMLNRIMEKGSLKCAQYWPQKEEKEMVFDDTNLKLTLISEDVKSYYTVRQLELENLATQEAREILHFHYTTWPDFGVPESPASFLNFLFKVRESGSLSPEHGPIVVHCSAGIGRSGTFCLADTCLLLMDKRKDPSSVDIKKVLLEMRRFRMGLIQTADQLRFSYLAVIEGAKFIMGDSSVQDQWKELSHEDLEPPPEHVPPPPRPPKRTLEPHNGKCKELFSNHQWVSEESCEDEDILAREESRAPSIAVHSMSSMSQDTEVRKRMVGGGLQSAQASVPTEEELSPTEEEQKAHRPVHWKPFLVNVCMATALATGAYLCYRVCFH
Nature of the experiment: Inhibition of PTPase (PTP1B) activity in rat hepatic membrane at 50 uM concentration, using pNPP as the substrate. The note with it: Liver. The experiment is classed as cell membranes. A digest of the protocol:
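Liver membranes from male Sprague-Dawley rats (100-150 g), about 30 µg protein per well. Preincubated 10 min at 37 °C with compound in 1.25% DMSO in 50 mM HEPES pH 7.4. Then 6.33 mM pNPP for 30 min at 37 °C, stopped with NaOH. p-Nitrophenol read at 410 nm. Run in triplicate. Reported as percent of untreated control.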

Experiment [6] deals with T1, Tyrosine-protein phosphatase non-receptor type 1 (Rattus norvegicus). Nature of the experiment: Inhibition of PTPase activity using recombinant r-PTP1B as the enzyme and IR-triphosphopeptide as substrate at 50 uM. An outline of the steps:
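Rat recombinant PTP1B in 33 mM TRIS-HCl, 2 mM EDTA, 50 mM β-mercaptoethanol, pH 7.4 (about 1000-2000 nmol/min/mg). Preincubated 10 min at 37 °C with or without compound in HEPES buffer pH 7.4. Released phosphate read by malachite green-ammonium molybdate at 650 nm against a phosphate standard. Quadruplicates. IC50 by four-parameter logistic fit.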

`C/C(=C\Cn1oc(=O)[nH]c1=O)c1cccc(OCc2nc(-c3ccc(C(F)(F)F)cc3)oc2C)c1`: the Decrease in the experiment with Mus musculus [1] worked out at 58%; with Mus musculus [2], 62%; in the experiment on Mus musculus [3], 86%; with Mus musculus [4], 20%. Besides, the inhibition in experiment [5] came to 49%; in experiment [6] it was 1.9%.
